Data: paper PMC13154657 (Journal of Advanced Research, 2025)

How the values were obtained:
human P2Y14 receptor = molecular target: T1, human P2Y14 receptor (Homo sapiens, UniProt Q15391); assay: In vitro P2Y14R antagonistic activity; assay type: cell-based
T1 sequence (Q15391 1-338): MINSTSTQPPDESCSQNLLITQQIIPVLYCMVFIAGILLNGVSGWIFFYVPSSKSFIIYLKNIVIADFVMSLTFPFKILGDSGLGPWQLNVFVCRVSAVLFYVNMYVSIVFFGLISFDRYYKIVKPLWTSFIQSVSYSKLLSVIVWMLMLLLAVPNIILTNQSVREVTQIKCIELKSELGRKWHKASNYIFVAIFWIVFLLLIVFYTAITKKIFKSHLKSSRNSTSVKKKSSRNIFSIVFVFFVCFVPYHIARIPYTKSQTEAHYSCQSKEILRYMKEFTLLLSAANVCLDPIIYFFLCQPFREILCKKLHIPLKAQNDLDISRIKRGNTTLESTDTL
Summary of the method: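 hP2Y14-HEK293 cells (HEK293 stably expressing human P2Y14R) grown in DMEM with 10 % FBS and 1 % penicillin/streptomycin. Seeded at 10,000 cells/well in 384-well plates and preincubated 30 min at 37 °C with test compound or DMSO. Stimulated with UDPG; intracellular cAMP measured by cAMP-Glo luminescence on a plate reader. N = 3.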

HT-29 cells = assay: Cell viability assay; assay type: cell-based; details: 100 μM, 24 h, CCK-8, N = 5
Summary of the method: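 HT-29 cells cultured in DMEM with 10 % FBS and 1 % penicillin/streptomycin at 37 °C, 5 % CO2. Seeded at 10,000 cells/well in 96-well plates and exposed to test compound or DMSO for 24 h at 37 °C. Viability read with CCK-8 per kit instructions; N = 5.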

[1] = tested on: DSS-induced experimental colitis; assay: DSS-induced experimental colitis model in mice; assay type: in vivo; details: DB07565 rectally daily
Summary of the method: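 Male C57BL/6 J mice, 7–8 weeks, randomised by weight into groups of six. Colitis induced with 3 % (w/v) DSS in drinking water for 7 days. Test compound dissolved in DMSO, diluted in PBS to 50 or 100 μM, given rectally at 100 µl/mouse daily. Oral 5-ASA 50 mg/kg daily as reference. Colons fixed in 4 % PFA and paraffin-embedded. 5 μm sections stained with H&E; immunofluorescence for Claudin-1, Occludin and ZO-1 at 4 ℃ overnight, 1 h secondary, DAPI 10 min.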

[2] = within 60 min; cited from earlier work

Structure (SMILES): O=C(O)CCC(=O)OC[C@@H](NC(=O)C(Cl)Cl)[C@H](O)c1ccc([N+](=O)[O-])cc1 [DB07565, Chloramphenicol succinate]
- IC50 (human P2Y14 receptor): 1.58 nM
- cytotoxicity (cell viability) (HT-29 cells): low cytotoxicity
- histopathological analysis of colon (H&E) ([1]; C57BL/6 J mice, 3 % DSS 7 days): mitigated DSS-induced tissue damage and inflammatory cell infiltration in the colon
- gut barrier function, immunofluorescence of tight junction proteins (Claudin-1, Occludin, ZO-1) ([1]; colon tissue of DSS-treated mice): markedly enhanced gut barrier function
- degradation in intestinal fluid [2]: less than 10%
